ChEMBL document CHEMBL3259533, “A new convenient synthetic method and preliminary pharmacological characterization of triazinediones as prokineticin receptor antagonists” (Eur J Med Chem, 2014)
Calls of active or inactive are those of the source. The calls are words filed in the database; no cut-off is given here.

How the values were obtained:
Mus musculus [1] = assay: Analgesic activity in C57Bl/6 mouse assessed as changes in basal thermal sensitivity up to 120 pmol administered as intraplantar route at 48 degC after 15 to 180 mins; assay type: functional, organism-based
In short: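 Male C57Bl/6 mice (25–30 g), trained in paw-immersion test the preceding week. Compound in saline, 20 µl intraplantar, up to 120 pmol. Hind paw dipped in 48 °C water; withdrawal latency measured three times at 15–180 min post-dose versus baseline (mean of last three pre-dose readings). Result as % change from baseline; 5 mice per dose.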

Mus musculus [2] = assay: Analgesic activity in C57Bl/6 mouse assessed as inhibition of Bv8-induced decrease in latencies to paw withdrawal administered as intraplantar route at 48 degC after 15 to 180 mins; assay type: functional, organism-based
In short: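 Male C57Bl/6 mice (25–30 g), trained the preceding week. Antagonist in saline, 20 µl intraplantar, 5 min before Bv8 (63 fmol i.pl. in saline). Paw withdrawal latency from 48 °C water measured in triplicate at 15–180 min; %ΔNT = 100×(NTts−NTB)/NTB. Separate group of 5 mice per dose; EC50 with 95% confidence intervals from dose–response curves.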

In the case of `COc1ccc(Cn2c(NCCNC(=N)N)nc(=O)n(Cc3ccc(F)cc3)c2=O)cc1`, the Activity (Mus musculus [1]) is reported as “inactive” and the EC50 (Mus musculus [2]) is reported as 0.31 pmol.
With `COc1ccc(Cn2c(NCCNC(=N)N)nc(=O)n(Cc3ccc([N+](=O)[O-])cc3)c2=O)cc1` the Activity (Mus musculus [1]) was “inactive” and the EC50 (Mus musculus [2]) was 48 pmol.
`COc1ccc(Cn2c(NCCNC(=N)N)nc(=O)n(Cc3ccc(C(F)(F)F)cc3)c2=O)cc1` was tested, and the Activity (Mus musculus [1]) was “inactive” and the EC50 (Mus musculus [2]) was 51 pmol.
`COc1ccc(Cn2c(=O)nc(NCCNC(=N)N)n(Cc3ccc(I)cc3)c2=O)cc1` was tested, and the Activity (Mus musculus [1]) was “inactive” and the EC50 (Mus musculus [2]) was 39 pmol.
`COc1ccc(Cn2c(NCCNC(=N)N)nc(=O)n(Cc3ccc(Cl)cc3)c2=O)cc1` was tested, and the Activity (Mus musculus [1]) was “inactive” and the EC50 (Mus musculus [2]) was 4 pmol.
In the case of `COc1ccc(Cn2c(=O)nc(NCCNC(=N)N)n(Cc3ccc(C)cc3)c2=O)cc1`, the Activity (Mus musculus [1]) is reported as “inactive” and the EC50 (Mus musculus [2]) is reported as 4.5 pmol.
With `COc1ccc(Cn2c(=O)nc(NCCNC(=N)N)n(Cc3ccc(F)cc3)c2=O)cc1` the Activity (Mus musculus [1]) was “inactive” and the EC50 (Mus musculus [2]) was 36 pmol.
`Cc1ccc(Cn2c(NCCNC(=N)N)nc(=O)n(Cc3ccc(C(F)(F)F)cc3)c2=O)cc1` was tested, and the Activity (Mus musculus [1]) was “inactive” and the EC50 (Mus musculus [2]) was 0.033 pmol.
With `COc1ccc(Cn2c(NCCNC(=N)N)nc(=O)n(Cc3ccc(Br)cc3)c2=O)cc1` the Activity (Mus musculus [1]) was “inactive” and the EC50 (Mus musculus [2]) was 0.36 pmol.
For `CCc1ccc(Cn2c(=O)nc(NCCNC(=N)N)n(Cc3ccc(OC)cc3)c2=O)cc1`, the Activity (Mus musculus [1]) was “inactive” and the EC50 (Mus musculus [2]) was 5.8 pmol.
`COc1ccc(Cn2c(=O)nc(NCCNC(=N)N)n(Cc3ccc(Cl)cc3)c2=O)cc1` was tested, and the Activity (Mus musculus [1]) was “inactive” and the EC50 (Mus musculus [2]) was 4.4 pmol.
`COc1ccc(Cn2c(=O)nc(NCCNC(=N)N)n(Cc3ccc(Cl)c(Cl)c3)c2=O)cc1` was tested, and the Activity (Mus musculus [1]) was “inactive” and the EC50 (Mus musculus [2]) was 4.5 pmol.
With `COc1ccc(Cn2c(=O)nc(NCCNC(=N)N)n(Cc3ccc(Br)cc3)c2=O)cc1` the Activity (Mus musculus [1]) was “inactive” and the EC50 (Mus musculus [2]) was 4.3 pmol.
`COc1ccc(Cn2c(NCCNC(=N)N)nc(=O)n(Cc3ccc(OC)cc3)c2=O)cc1` was tested, and the Activity (Mus musculus [1]) was “inactive”.
In the case of `Cc1ccc(Cn2c(=O)nc(NCCNC(=N)N)n(Cc3ccc(Cl)c(Cl)c3)c2=O)cc1`, the Activity (Mus musculus [1]) is reported as “inactive” and the EC50 (Mus musculus [2]) is reported as 5.1 pmol.
`COc1ccc(Cn2c(=O)nc(NCCNC(=N)N)n(Cc3ccccc3)c2=O)cc1` was tested, and the Activity (Mus musculus [1]) was “inactive” and the EC50 (Mus musculus [2]) was 63 pmol.
With `COc1ccc(Cn2c(NCCNC(=N)N)nc(=O)n(Cc3ccc(I)cc3)c2=O)cc1` the Activity (Mus musculus [1]) was “inactive” and the EC50 (Mus musculus [2]) was 51 pmol.
For `COc1ccc(Cn2c(=O)nc(NCCNC(=N)N)n(Cc3ccc(C(F)(F)F)cc3)c2=O)cc1`, the Activity (Mus musculus [1]) was “inactive” and the EC50 (Mus musculus [2]) was 48 pmol.
In the case of `COc1ccc(Cn2c(NCCNC(=N)N)nc(=O)n(Cc3ccc4c(c3)OCO4)c2=O)cc1`, the Activity (Mus musculus [1]) is reported as “inactive” and the EC50 (Mus musculus [2]) is reported as 39 pmol.
With `COc1ccc(Cn2c(NCCNC(=N)N)nc(=O)n(Cc3ccc(C)cc3)c2=O)cc1` the Activity (Mus musculus [1]) was “inactive” and the EC50 (Mus musculus [2]) was 4.4 pmol.
